Assay results: ChEMBL document CHEMBL4266004, “Series of Alkynyl-Substituted Thienopyrimidines as Inhibitors of Protozoan Parasite Proliferation” (ACS Med Chem Lett, 2018)

What was measured:
[1] = Selectivity index, ratio of TC50 for human HepG2 cells to EC50 for Plasmodium falciparum D6 trophozoites; assay type: toxicity; details: read-out: Selectivity Index
How it was run: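 P. falciparum D6 screened in duplicate or quadruplicate. Selectivity = HepG2 TC50 / P. falciparum EC50.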

[2] = tested on: Leishmania major; assay: Antileishmanial activity against Leishmania major intracellular amastigotes harboring luciferase infected in mouse RAW264.7 cells after 96 hrs by luminescence assay; assay type: functional, organism-based; details: RAW264.7, 96 h
How it was run: (§1)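 L. major amastigotes screened in duplicate or quadruplicate. Selectivity derived as HepG2 TC50 / L. major EC50.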

[3] = Selectivity index, ratio of TC50 for human HepG2 cells to EC50 for Leishmania major intracellular amastigotes harboring luciferase infected in mouse RAW264.7 cells; assay type: toxicity, cell-based; details: read-out: Selectivity Index; how it was run: as §1
[4] = tested on: Plasmodium falciparum; assay: Antimalarial activity against Plasmodium falciparum D6 trophozoites after 72 hrs by SYBR Green I dye-based fluorescence assay; assay type: functional, organism-based; details: D6, 72 h
How it was run: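 P. falciparum D6 strain; compounds run in duplicate or quadruplicate; EC50 determined from dose-response.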

[5] = Cytotoxicity against human HepG2 cells; assay type: cell-based; details: read-out: TC50 (the source's name)
[6] = tested on: Trypanosoma brucei brucei; assay: Antitrypanosomal activity against Trypanosoma brucei brucei 427 at 5 uM after 48 hrs by presto blue dye based fluorescence assay relative to control; assay type: functional
How it was run: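 Single-concentration screen of bloodstream T. brucei cultures at 5 μM, 5 × 10^4 cells/mL; percent proliferation inhibition recorded.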

[7] = tested on: Trypanosoma cruzi; assay: Antitrypanosomal activity against Trypanosoma cruzi Tulahuen intracellular amastigote harboring beta-galactosidase infected in mouse NIH/3T3 cells after 96 hrs by CPRG reagent based assay; assay type: functional, organism-based; details: NIH3T3, 96 h
[8] = Cytotoxicity against mouse NIH/3T3 cells; assay type: cell-based, NIH3T3; details: read-out: TC50 (the source's name)
[9] = Selectivity index, ratio of TC50 for human HepG2 cells to EC50 for Trypanosoma brucei brucei 427; assay type: toxicity; details: read-out: Selectivity Index
[10] = Selectivity index, ratio of TC50 for mouse NIH/3T3 cells to EC50 for Trypanosoma cruzi Tulahuen intracellular amastigote harboring beta-galactosidase; assay type: toxicity, cell-based; details: read-out: Selectivity Index
How it was run: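 NIH 3T3 cells, the host line for intracellular T. cruzi amastigote culture, tested for toxicity. Selectivity = NIH3T3 TC50 / T. cruzi EC50.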

[11] = tested on: Trypanosoma brucei brucei; assay: Antitrypanosomal activity against Trypanosoma brucei brucei 427 after 48 hrs by presto blue dye based fluorescence assay; assay type: functional, organism-based; details: Trypanosoma brucei, 427, 48 h

SMILES | selectivity ratio [1] | EC50 [2] [µM] | selectivity ratio [3] | EC50 [4] [µM] | CC50 [5] [µM] | Activity [6] [%] | EC50 [7] [µM] | CC50 [8] [µM] | selectivity ratio [9] | selectivity ratio [10] | EC50 [11] [nM]
Fc1cccc(COc2ccc(Nc3ncnc4sc(C#CCN5CCOCC5)cc34)cc2Cl)c1 | > 9.7 | 6.5 | > 4.5 | 3 | > 29 | 48 |  |  |  |  | 
CCCN(CC#Cc1cc2ncnc(Nc3ccc(OCc4cccc(F)c4)c(Cl)c3)c2s1)CCC |  | 6 | 4.5 | > 15 | 26.5 | 1 | > 50 | > 50 |  |  | 
CN(CC#Cc1cc2ncnc(Nc3ccc(OCc4cccc(F)c4)c(Cl)c3)c2s1)Cc1ccccc1 |  | > 15 |  | > 15 | > 27 | 18 | > 50 | > 50 |  |  | 
CC(C)(C)CC#Cc1cc2ncnc(Nc3ccc(OCc4cccc(F)c4)c(Cl)c3)c2s1 |  | > 15 |  | > 15 | 29.3 | 31 | > 50 | > 50 |  |  | 
Fc1cccc(COc2ccc(Nc3ncnc4cc(C#CCN5CCCC5)sc34)cc2Cl)c1 | 3.8 | 4.1 | 1.2 | 1.3 | 4.9 | >75 | 1.8 | 6.4 | 18 | 3.6 | 280
Fc1cccc(COc2ccc(Nc3ncnc4cc(C#Cc5ccc(C(F)(F)F)nc5)sc34)cc2Cl)c1 |  | > 3 |  | > 3.6 | > 5 | 31 | > 50 | > 50 |  |  | 
Fc1cccc(COc2ccc(Nc3ncnc4ccc(C#CC5CCCC5)cc34)cc2Cl)c1 |  | > 2 |  | > 15 | > 3 | 2 | 2 | > 50 |  | > 25 | 
Fc1cccc(COc2ccc(Nc3ncnc4ccc(-c5cccc(N6CCOCC6)c5)cc34)cc2Cl)c1 |  |  |  |  | > 35 |  |  |  |  |  | 
Fc1cccc(COc2ccc(Nc3ncnc4ccc(C#CCN5CCOCC5)cc34)cc2Cl)c1 | > 5.1 | 5.5 | > 5.5 | 5.9 | > 30 | 27 | 0.8 | 33 |  | 41 | 
CN(C)CC#Cc1cc2c(Nc3ccc(OCc4cccc(F)c4)c(Cl)c3)ncnc2s1 | > 21 | 5.5 | > 5.8 | 1.5 | > 32 | >75 | 2.6 | 41 | > 13 | 16 | 2500
Fc1cccc(COc2ccc(Nc3ncnc4cc(C#CC5CCCC5)sc34)cc2Cl)c1 | > 8.6 | > 15 |  | 3.6 | > 31 | >75 | > 50 | > 100 | > 41 |  | 760
Fc1cccc(COc2ccc(Nc3ncnc4cc(C#CCN5CCSCC5)sc34)cc2Cl)c1 |  | 5.9 | > 4.8 | > 15 | > 28 | 12 | 5 | > 50 |  | > 10 | 
CCOC(=O)CN(C)CC#Cc1ccc2ncnc(Nc3ccc(OCc4cccc(F)c4)c(Cl)c3)c2c1 |  | > 15 |  | > 15 | > 28 | 23 | 8 | > 50 |  | > 6.3 | 
O=C(Cn1ccnc1[N+](=O)[O-])NCc1ccccc1 [BENZNIDAZOLE] |  |  |  |  |  |  | 0.79 |  |  |  | 
CC(C)(C)CC#Cc1cc2c(Nc3ccc(OCc4cccc(F)c4)c(Cl)c3)ncnc2s1 | > 5.6 | > 15 |  | 5.7 | > 32 | 1 | 30 | > 50 |  | > 1.7 | 
CN(C)CC#Cc1cc2ncnc(Nc3ccc(OCc4cccc(F)c4)c(Cl)c3)c2s1 |  | 2.5 | > 13 | > 15 | > 32 | 52 | 8.2 | > 50 |  | > 6 | 

SMILES | selectivity ratio [1] | EC50 [2] [µM] | selectivity ratio [3] | EC50 [4] [µM] | CC50 [5] [µM] | Activity [6] [%] | EC50 [7] [µM] | CC50 [8] [µM] | selectivity ratio [9] | selectivity ratio [10] | EC50 [11] [nM]
Fc1cccc(COc2ccc(Nc3ncnc4ccc(C#CCN5CCSCC5)cc34)cc2Cl)c1 | > 26 | 5.4 | > 5.4 | 1.1 | > 29 | 19 | 2.5 | > 50 |  | > 20 | 
C[C@@H]1[C@H](O)[C@@H](C)/C=C/C=C/C=C/C=C/C=C/C=C/C=C/[C@H](O[C@@H]2O[C@H](C)[C@@H](O)[C@H](N)[C@@H]2O)C[C@@H]2O[C@](O)(C[C@@H](O)C[C@@H](O)[C@H](O)CC[C@@H](O)C[C@@H](O)CC(=O)O[C@H]1C)C[C@H](O)[C@H]2C(=O)O [AMPHOTERICIN B] |  | 0.035 |  |  |  |  |  |  |  |  | 
CN(CC#Cc1cc2c(Nc3ccc(OCc4cccc(F)c4)c(Cl)c3)ncnc2s1)Cc1ccccc1 | 4.6 | 11 | 2 | 4.8 | 21.6 | 0 | 1.9 | 2.5 |  | 1.3 | 
CC(C)(C)OC(=O)N1CCN(CC#Cc2cc3ncnc(Nc4ccc(OCc5cccc(F)c5)c(Cl)c4)c3s2)CC1 | > 19 | 6.9 | > 3.5 | 1.5 | > 24 | 15 | 13 | 47 |  | 3.6 | 
CCOC(=O)CN(C)CC#Cc1cc2c(Nc3ccc(OCc4cccc(F)c4)c(Cl)c3)ncnc2s1 |  | 9 | > 3.1 | > 15 | > 28 | 53 | > 50 | > 50 |  |  | 
Fc1cccc(COc2ccc(Nc3ncnc4cc(C#CCN5CCNCC5)sc34)cc2Cl)c1 | > 15 | 4 | > 7.3 | 1.9 | > 29 | 16 | > 50 | > 50 |  |  | 
CC(C)(C)OC(=O)N1CCC[C@H]1C#Cc1cc2ncnc(Nc3ccc(OCc4cccc(F)c4)c(Cl)c3)c2s1 | > 15 | 1.6 | > 16 | 1.7 | > 26 | >75 | > 50 | > 100 | > 22 |  | 1200
CCOC(=O)CN(C)CC#Cc1cc2ncnc(Nc3ccc(OCc4cccc(F)c4)c(Cl)c3)c2s1 | 7.1 | 4.6 | 5.9 | 3.8 | 27 | 27 | 9.6 | 52 |  | 5.4 | 
Fc1cccc(COc2ccc(Nc3ncnc4cc(C#CCN5CCOCC5)sc34)cc2Cl)c1 | > 9.7 | 7.6 | > 3.8 | 3 | > 29 | 16 | 3.4 | 4.7 |  | 1.4 | 
CCN(CC)CCCC(C)Nc1ccnc2cc(Cl)ccc12 (centres undefined) [CHLOROQUINE] |  |  |  | 0.0089 |  |  |  |  |  |  | 
Cc1ccc(C(=O)Nc2ccc(S(=O)(=O)O)c3cc(S(=O)(=O)O)cc(S(=O)(=O)O)c23)cc1NC(=O)c1cccc(NC(=O)Nc2cccc(C(=O)Nc3cc(C(=O)Nc4ccc(S(=O)(=O)O)c5cc(S(=O)(=O)O)cc(S(=O)(=O)O)c45)ccc3C)c2)c1 [SURAMIN] |  |  |  |  |  |  |  |  |  |  | 40
CC(C)CC#Cc1cc2ncnc(Nc3ccc(OCc4cccc(F)c4)c(Cl)c3)c2s1 |  | > 15 |  | > 15 | > 32 | 11 | > 50 | > 50 |  |  | 
Fc1cccc(COc2ccc(Nc3ncnc4cc(C#Cc5ncccc5F)sc34)cc2Cl)c1 | 27 | > 15 |  | 1.1 | 30 | 19 | 19 | 47 |  | 2.5 | 
COCC#Cc1cc2c(Nc3ccc(OCc4cccc(F)c4)c(Cl)c3)ncnc2s1 | 3.2 | 7.3 | 1.3 | 3.02 | 9.5 | 18 | 1.5 | 1.7 |  | 1.1 | 
Fc1cccc(COc2ccc(Nc3ncnc4cc(C#Cc5cn6ccnc6cn5)sc34)cc2Cl)c1 | > 4.9 | > 15 |  | 5.7 | > 28 | 33 | > 50 | > 50 |  |  | 
